Source: PubChem (several laboratories)
T cell modulator = T cell immune modulators affecting CD8 T cell-vesicle binding. 2C CD8+ T cell-vesicle binding, flow cytometry; active compounds read low. response (vesicle binding), % at 7 µM. 0.068% of 330,000 active. AID 2052;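 active = response, share of CD8 T cells binding vesicles, and their 90th percentile fluorescence all below set limits, cut at about 80% in these data, passing the limit was not always enough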;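 also: values below 100% mean blocked vesicle binding to the CD8+ T cells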
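material = purified 2C TCR transgenic mouse naive CD8+ T cells | controls = Unloaded micro-vesicles (low), QL9 vesicles with 0.7% DMSO (high) | detection = cytometric PE anti-B7-1 and Alexa647 anti-CD8 signals after 1% paraformaldehyde fixation | incubation = binding step 1.5 h, 37 °C, antibody labelling 20 min, ice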
PfG6PD inh = PfG6PD (Plasmodium falciparum) enzyme inhibition; PfGluPho enzyme, NADPH resazurin-diaphorase fluorescence; inhibition, % at 20 µM; 0.78% of 350,000 active; AID 504690;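 active = inhibition reaching at least a set limit at 20 µM in the primary screen, cut at about 59% in these data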
PKA-R1A activ = activators of PKA-R1A complex. 0.083% of 340,000 active. P00514+P68181. PKA-R1A dissociation, Cy5-IP20 fluorescence polarization; scaled: DMSO 0%, 113 µM cGMP 100%. activation, % at 11.4 µM;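 active = percent activation above the mean of all tested compounds plus 3 SD, cut at about 19% in these data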;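 also: higher means more PKAc released from R1A so a rise in polarization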
HKDC1 inh = blocks human hexokinase HKDC1 activity. AID 493160. recombinant HKDC1, G6PDH/diaphorase resazurin coupled fluorescence. Q2TB90. inhibition, % at 20 µM. 0.16% of 340,000 active;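 active = inhibition above about 35% when tested at 20 µM, limit read from the data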
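Material: recombinant HKDC1 hexokinase; Amount: HKDC1 at 5 µg/mL; Medium: Tris pH 8.0 buffer with MgCl2, Tween-20, BSA, BME; Schedule: 90 min reaction incubation at room temperature, dark; Technique: coupled resazurin fluorescence, excitation 525 nm, emission 613 nm.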
ATG4B inh = ATG4B (human) cysteine protease inhibition; inhibition, % at 8.33 µM; Q9Y4P1; 0.51% of 340,000 active; ATG4B cleavage of LC3-PLA2, NBD-HPC fluorescence, 1 h; AID 504462; in the data active = inhibition above about 40%
Target sequence (Q9Y4P1 whole entry, looked up): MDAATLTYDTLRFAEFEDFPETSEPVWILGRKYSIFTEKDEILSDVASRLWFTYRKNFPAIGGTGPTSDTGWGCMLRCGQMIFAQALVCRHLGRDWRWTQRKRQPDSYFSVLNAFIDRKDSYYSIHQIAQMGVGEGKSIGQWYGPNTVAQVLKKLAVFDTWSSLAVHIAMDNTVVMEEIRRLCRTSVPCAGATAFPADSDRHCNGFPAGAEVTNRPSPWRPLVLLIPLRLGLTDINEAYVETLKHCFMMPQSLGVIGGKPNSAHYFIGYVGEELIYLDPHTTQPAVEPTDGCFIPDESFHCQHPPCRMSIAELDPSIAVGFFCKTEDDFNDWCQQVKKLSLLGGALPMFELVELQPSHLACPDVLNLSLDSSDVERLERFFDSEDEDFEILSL
PKA-R2B activ = PKA-R2B complex activation | P22694+P31323 | PKA-R2B holoenzyme dissociation, Cy5-IP20 fluorescence polarization; R2B truncated from residue 108, S112A mutant; 0% DMSO only, 100% 113 µM cGMP | activation, % at 11.4 µM | 0.079% of 340,000 active;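 active = activation above a cutoff set at the mean over all compounds plus 3 SD, cut at about 18% in these data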;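 also: higher means more holoenzyme dissociation and a rise in polarization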
ATG4B conf = confirmation of human ATG4B inhibitors. shares compounds with ATG4B inh. ATG4B protease fluorescent substrate cleavage assay. inhibition, % at 8.33 µM. 92% of 320 active. AID 504757; in the data active = inhibition above about 39%
PLA2 ctr = inhibits human PLA2, flagging false ATG4B inhibitors | purified PLA2, NBD-C6-HPC fluorescence, 45 min | inhibition, % at 8.33 µM | shares compounds with ATG4B inh | 66% of 1,600 active | AID 588402; in the data active = inhibition above about 50%
Target sequence (P04054 whole entry, looked up): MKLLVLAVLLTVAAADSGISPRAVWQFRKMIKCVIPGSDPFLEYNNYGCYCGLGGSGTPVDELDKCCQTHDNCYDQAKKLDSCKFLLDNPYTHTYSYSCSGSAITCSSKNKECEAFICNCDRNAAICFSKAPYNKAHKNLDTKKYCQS
PfG6PD confirm = confirmation of Plasmodium falciparum G6PD inhibitors. inhibition, % at 20 µM. shares compounds with PfG6PD inh. 34% of 2,400 active. AID 504753. recombinant PfGluPho, NADPH-diaphorase-resazurin fluorescence;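 active = inhibition of at least 50% at 20 µM in any single replicate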
Diaphorase 10uM = diaphorase inhibition or oxidation at 10 uM NADPH. inhibition, % at 20 µM. AID 504862. diaphorase-coupled resazurin reduction, fluorescence, NADPH 10 uM. shares compounds with PfG6PD inh. 39% of 820 active;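 active = average inhibition reaching 50% or more with the compound at 20 µM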;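 also: resorufin red fluorescence formed as diaphorase reduces resazurin using NADPH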
Diaphorase 30uM = counter-screen for P. falciparum G6PD inhibitors: diaphorase inhibitors, oxidizers | shares compounds with PfG6PD inh | Diaphorase/resazurin coupled assay, resorufin fluorescence, 30 uM NADPH | inhibition, % at 20 µM | 29% of 820 active | AID 504863;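 active = inhibition averaging 50% or more, tested at 20 µM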
R2B FP artifact = fluorescence polarization artifact in PKA-R2B activator counter-screen; shares compounds with PKA-R2B activ; FP artifact counterscreen; activation, % at 11.4 µM; 6% of 270 active; in the data active = activation above about 20%;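 also: Cy5 labelled IP20 peptide probe with compound but no PKA protein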
PKA-R2B confirm = confirmation of human PKA-R2B complex activators; shares compounds with PKA-R2B activ; fluorescence polarization, activation; activation, % at 11.4 µM; 9% of 270 active; AID 504797; in the data active = activation above about 19%
Numbers stand for hits; – = inactive; · = not tested or not shown. Shown are actives, neighbours in structure and some others; about 1.6% of the full set was active somewhere.

SMILES | T cell modulator | PfG6PD inh | PKA-R1A activ | HKDC1 inh | ATG4B inh | PKA-R2B activ | PLA2 ctr | PfG6PD confirm | others
Oc1ccc(-c2cn3c(n2)SCC3)cc1 | – | – | – | – | – | – | · | ·
O=C(N/N=C/c1ccccn1)c1cccc(S(=O)(=O)Nc2ccccc2Cl)c1 | – | – | – | – | – | – | · | ·
CCn1c(SCC(=O)Nc2ccccc2Br)nnc1-c1cnccn1 | – | – | – | – | – | – | · | ·
CCc1ccc(CNC(=O)C2CCCN(c3nn4c(=O)cc(C)nc4s3)C2)cc1 (stereo not drawn) | – | – | – | – | – | – | · | ·
CC1=CC(=O)C(C(C)C)=C/C1=N/OS(=O)(=O)c1ccccc1 | – | 105 | – | – | – | – | · | 96 | Diaphorase 10uM=73;Diaphorase 30uM=77
COc1ccc(OCC(=O)N2CCN(S(=O)(=O)c3ccc4c(c3)OCCO4)CC2)cc1 | · | – | – | · | · | – | · | ·
Cc1c(Cl)c([N+](=O)[O-])nn1CCCC(=O)Nc1cc(Oc2ccccc2)cc([N+](=O)[O-])c1 | – | – | – | – | 89 | – | 88 | ·
Cc1ccc(S(=O)(=O)Nc2ccc3c4c(cccc24)CC3)c(C)c1 | – | 74 | – | – | 63 | – | 78 | –
COc1ccc(NC(=O)c2cc(C)no2)cc1 | – | – | – | – | – | – | · | ·
Clc1ccccc1/C=N/NC1=Nc2cccc3cccc1c23 | – | – | – | – | – | – | · | ·
CSc1cccc(CN2CCCC(CNC(=O)c3ccco3)C2)c1 (stereo not drawn) | – | – | – | – | – | – | · | ·
O=C(Nc1nnc(CSCc2ccccc2F)s1)c1cccc([N+](=O)[O-])c1 | – | 61 | – | – | 51 | – | 58 | –
O=[N+]([O-])c1ccc(-[n+]2nc(-c3ccccc3)nn2-c2ccccc2)cc1 | – | – | – | – | – | – | · | ·
CC(Sc1nnc(Cc2ccccc2)n1C)C(=O)NC1CC1 (stereo not drawn) | · | – | – | – | – | – | · | ·
Cc1c(Cl)c([N+](=O)[O-])nn1Cc1ccc(C(=O)N/N=C\c2cccc(Br)c2)o1 | – | 105 | – | – | 58 | – | 68 | 61 | Diaphorase 10uM=61;Diaphorase 30uM=–
O=C(Nc1nnc(-c2ccc(F)cc2)s1)c1ccco1 | – | – | – | – | – | – | · | ·
CC(C)(C)c1ccc(C(=O)Nc2sc3c(c2C(=O)O)CCC3)cc1 | – | 76 | – | – | – | – | · | 59 | Diaphorase 10uM=–;Diaphorase 30uM=–
COc1ccc(Cl)cc1C(=O)NC(=S)Nc1nc(C)cc(C)n1 | – | – | – | – | – | – | · | ·
Cc1ccc(-n2c(N)c(C(=O)N3CCCCC3)sc2=S)cc1 | – | – | – | – | – | – | · | ·
Cc1ccc(NC(=S)Nc2cccc3cnccc23)cc1C | – | – | – | – | – | – | · | ·
Cc1ccc(-c2csc(NC(=O)c3ccc(F)cc3)c2C(=O)O)cc1 | – | 88 | – | – | – | – | · | –
COc1ccc(Nc2cc(C)c3ccccc3n2)cc1 | – | 65.6 | – | – | – | – | · | –
Cc1ccc2c(c1)[nH]c1c(N3CCN(Cc4ccccc4)CC3)ncnc12 | – | 61 | – | – | 62 | – | 79 | –
CCOC(=O)C1=C(c2ccccc2)NC(SCC(=O)Nc2ccccc2C)=C(C#N)C1c1ccco1 (stereo not drawn) | – | – | – | – | 66 | 19 | 72 | · | R2B FP artifact=–;PKA-R2B confirm=–
Nc1ccc(Br)cc1Br | – | – | – | – | – | – | · | ·
SMILES | T cell modulator | PfG6PD inh | PKA-R1A activ | HKDC1 inh | ATG4B inh | PKA-R2B activ | PLA2 ctr | PfG6PD confirm | others
Cc1cc(N/N=C/c2ccccc2)nc(NCc2ccccc2)n1 | – | – | – | – | 69 | – | 76 | ·
O=C(Nc1nnc(S(=O)(=O)N2CCCCC2)s1)c1cccc(Br)c1 | – | 99.7 | – | – | – | – | · | 60.7 | Diaphorase 10uM=69.4;Diaphorase 30uM=–
Clc1cccc(Cl)c1CNc1ccc(N2CCCC2)cc1 | – | 96 | · | – | 43 | · | – | 55 | ATG4B conf=64;Diaphorase 10uM=–;Diaphorase 30uM=–
CN(CC(=O)Nc1ccc(F)cc1)C(=O)CCc1ccccc1 | – | – | – | – | – | – | · | ·
CC1=CC(=O)C=C(C)C1=NOS(=O)(=O)c1ccccc1 | · | 112 | – | – | – | – | · | 111 | Diaphorase 10uM=103;Diaphorase 30uM=100
Cc1ccc(S(=O)(=O)N2CCCC2CNC(=O)C(=O)NCc2ccc3c(c2)OCO3)cc1 (stereo not drawn) | · | – | – | · | · | – | · | ·
C=CCn1c(SCc2cc(C(C)=O)ccc2OCC)nc2ccccc2c1=O | – | – | – | – | 50 | 19 | – | · | ATG4B conf=52;R2B FP artifact=–;PKA-R2B confirm=–
O=S(=O)(Nc1cc2nc3ccccc3nc2n1Cc1ccccc1)c1ccc(Cl)cc1 | – | – | – | – | 45 | 22 | – | · | R2B FP artifact=–;PKA-R2B confirm=–
Cn1ncc(Br)c1C(=O)N1CCCC1 | – | – | – | – | – | – | · | ·
O=C(N=Nc1c(O)[nH]c2ccccc12)c1ccccc1NS(=O)(=O)c1cccs1 | – | 62 | – | – | – | – | · | –
CCc1cc(C(=O)NCC(c2ccco2)N2CCCCC2)sc1C (stereo not drawn) | – | – | – | – | – | – | · | ·
